Published values pooled from the literature.
Protocols differ between the studies behind these lines.
FAP: Prolyl endopeptidase FAP (FAP, Homo sapiens, UniProt Q12884)

`C#Cc1n[nH]c2c(-c3cn([C@@H](C)c4ccccc4)c(=O)[nH]c3=O)cc(F)cc12` has an inhibition of 8.4% (Proto-oncogene tyrosine-protein kinase Src (SRC, Homo sapiens, UniProt P12931); enzyme activity, inhibitor; 0.1 µM).
With `COc1ccc(S(=O)(=O)N(CC(=O)NO)CC(C)C)cc1` the inhibition was 63% (Stromelysin-2 (Homo sapiens, UniProt P09238); enzyme activity, inhibitor; 1 µM).
For `C=CCn1c2cc(OC(=O)CCCCN3CCN(Cc4cccc(Cl)c4)CC3)ccc2c2ccnc(C)c21`, the inhibition was 48.1% (Acetylcholinesterase (ACHE, Homo sapiens, UniProt P22303); enzyme activity, inhibitor, Ellman; 1 µM).
With `Cn1cc(-c2cccc(N3CCc4c(sc5c4CC(C)(C)C5)C3=O)c2CO)cc(Nc2ccncn2)c1=O` the inhibition was 5% (5'-AMP-activated protein kinase catalytic subunit alpha-2 (PRKAA2, Homo sapiens, UniProt P54646); enzyme activity, inhibitor; 1 µM).
With `N#C[C@@H]1CC(F)(F)CN1C(=O)CNC(=O)c1ccnc2ccccc12` the inhibition was 1% (FAP; enzyme activity, inhibitor; 1 nM).
With `Cc1ncc(C)n2nc(/C=C/c3nc(N4CCCC4)cc(N4CCOCC4)n3)nc12` the inhibition was -8% (C-X-C chemokine receptor type 4 (CXCR4, Homo sapiens, UniProt P61073); cell-free assay; 10 µM).
With `N=C(N)c1ccc2cc(OC(=O)c3ccc(N=C(N)N)cc3)ccc2c1` the inhibition was 25% (FAP; enzyme activity, inhibitor; 10 µM).
`C#Cc1n[nH]c2c(-c3cn(C(C)c4ccccn4)c(=O)[nH]c3=O)cc(F)cc12` (stereo not drawn) gave an inhibition of 6.8% (Cyclin-dependent kinase 1, with cyclin B (CDK1, Homo sapiens, UniProt P06493); enzyme activity, inhibitor; 1 µM).
`Cn1cc(-c2cc(F)cc(N3CCn4c(cc5c4CCCC5)C3=O)c2CO)cc(Nc2ccc(N3CCN(C4COC4)CC3)cn2)c1=O` gave an inhibition of 12% (Serine/threonine-protein kinase Sgk2 (SGK2, Homo sapiens, UniProt Q9HBY8); enzyme activity, inhibitor; 0.1 µM).
